Assays:
Albino Swiss mice [1] = experiment: Forced swim test; format: in vivo; conditions: 30 min before the test; for antidepressant effect in the forced swim test (in words): mice, ip
Method in brief: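 Male Albino Swiss mice (24-28 g), kept at 20 ± 1°C with free food and water and used once. Test compound was injected 30 min before the session. Each mouse swam 6 min in a glass cylinder (25 cm high, 10 cm diameter) holding 6 cm of water at 23-25°C. An observer timed immobility (floating, small head-keeping movements) over the last 4 min, after 2 min habituation. Mean ± SEM; Dunnett's test vs vehicle.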

Albino Swiss mice [2] = experiment: Locomotor activity test; format: in vivo; conditions: 8 20 mg/kg, 10 5 mg/kg, 12 10 mg/kg; ip 30 min before the test; first 6 minutes; vehicle 554 ± 46

| SMILES | reduction in mice immobility time (Albino Swiss mice [1]; 20 mg/kg ip) [%] | antidepressant effect in the forced swim test (in words) (Albino Swiss mice [1]) | Locomotor activity 6 minutes (number of light beam crossings ± S.E.M.) (Albino Swiss mice [2]) | reduction in mice immobility time (Albino Swiss mice [1]; 5 mg/kg ip) [%] | reduction in mice immobility time (Albino Swiss mice [1]; 10 mg/kg ip) [%] |
| --- | --- | --- | --- | --- | --- |
| CCCCCCCCN1CCN(c2ccc3cc([N+](=O)[O-])ccc3n2)CC1 [Compound 8, 2-(4-Octyl-piperazin-1-yl)-6-nitroquinoline] | 15 | moderate antidepressant activity | 453 ± 41 | – | – |
| CCCCCCCCCN1CCN(c2ccc3cc([N+](=O)[O-])ccc3n2)CC1 [Compound 9, 2-(4-Nonyl-piperazin-1-yl)-6-nitroquinoline] | – | ineffective | – | – | – |
| CCCCCCCCCCN1CCN(c2ccc3cc([N+](=O)[O-])ccc3n2)CC1 [Compound 10, 2-(4-Decylo-piperazin-1-yl)-6-nitroquinoline] | – | moderate antidepressant activity | 239 ± 41 | 12 | – |
| CCCCCCCCCCCN1CCN(c2ccc3cc([N+](=O)[O-])ccc3n2)CC1 [Compound 11, 2-(4-Undecyl-piperazin-1-yl)-6-nitroquinoline] | – | ineffective | – | – | – |
| CCCCCCCCCCCCN1CCN(c2ccc3cc([N+](=O)[O-])ccc3n2)CC1 [Compound 12, 2-(4-Dodecyl-piperazin-1-yl)-6-nitroquinoline] | – | moderate antidepressant activity | 628 ± 55 | 10 | 8 |
